This passage reports IC50, Activity and inhibition results from ChEMBL document CHEMBL1777776, “Identification of 2-mercaptohexanoic acids as dual inhibitors of 5-lipoxygenase and microsomal prostaglandin E₂ synthase-1” (Bioorg Med Chem, 2011).

The source made the active and inactive calls. The rule behind the calls is not given here.

For series [1], the target named is T1, Polyunsaturated fatty acid 5-lipoxygenase (Homo sapiens, UniProt P09917).
T1 sequence (P09917 whole entry): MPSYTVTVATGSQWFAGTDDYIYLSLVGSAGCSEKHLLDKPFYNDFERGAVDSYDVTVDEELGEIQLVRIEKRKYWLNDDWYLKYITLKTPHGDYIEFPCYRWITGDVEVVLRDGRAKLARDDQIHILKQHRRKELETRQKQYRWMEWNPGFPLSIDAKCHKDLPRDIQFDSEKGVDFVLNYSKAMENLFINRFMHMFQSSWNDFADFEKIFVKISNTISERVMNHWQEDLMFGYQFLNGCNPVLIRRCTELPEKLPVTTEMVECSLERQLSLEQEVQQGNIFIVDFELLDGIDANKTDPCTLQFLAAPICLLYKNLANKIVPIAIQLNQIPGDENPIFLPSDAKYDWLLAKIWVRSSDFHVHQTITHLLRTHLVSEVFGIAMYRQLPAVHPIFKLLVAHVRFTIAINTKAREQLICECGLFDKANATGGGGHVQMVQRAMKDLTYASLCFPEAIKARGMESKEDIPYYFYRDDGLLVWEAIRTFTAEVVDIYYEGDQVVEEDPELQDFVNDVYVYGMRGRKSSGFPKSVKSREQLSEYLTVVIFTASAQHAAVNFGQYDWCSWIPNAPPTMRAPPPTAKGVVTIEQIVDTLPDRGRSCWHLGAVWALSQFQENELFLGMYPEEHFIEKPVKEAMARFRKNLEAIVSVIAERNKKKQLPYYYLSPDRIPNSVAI
Briefly: Inhibition of human recombinant 5-lipoxygenase expressed in Escherichia coli BL21 assessed as enzyme product formation using arachidonic acid as substrate after 10 mins by RP-HPLC analysis. In short, it runs like this:
(§1)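 Human 5-LO expressed in E. coli BL21 (pT3-5LO), affinity-purified and used at once. 0.5 µg enzyme in 1 ml PBS/EDTA with 1 mM ATP preincubated with compound 5–10 min at 4 °C, then warmed 30 s at 37 °C. Reaction started with 2 mM CaCl₂ and AA (routinely 20 µM), with or without 1 µM 13(S)-HpODE. Run 10 min at 37 °C, stopped with ice-cold methanol, products analysed by HPLC. Washout: 10-fold dilution (10 to 1 µM).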

For series [2], the target named is T2, Polyunsaturated fatty acid 5-lipoxygenase (Homo sapiens) (UniProt P09917).
T2 sequence (whole entry): T1 sequence (P09917 whole entry)
The experiment in a line: Inhibition of human recombinant 5-lipoxygenase expressed in Escherichia coli BL21 assessed as residual activity by measuring enzyme product formation using arachidonic acid as substrate at 10 uM after 10 mins by RP-HPLC analysis. In short, it runs like this: as §1

For the next series, the system named is A549. The experiment in a line: Cytotoxicity against human A549 cells assessed as cell viability at 10 uM after 16 hrs by MTT assay. Format: cell-based. The following applies: a549, 5 h, in the assay text read “5 hrs” for “16 hrs”. In short, it runs like this: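 A549 cells plated at 4 × 10⁴ cells per well, incubated 16 h at 37 °C, 5% CO₂, then exposed to 10 µM compound or DMSO (≤0.3% final) for 5 h. MTT added for 4 h, formazan solubilized with SDS in 20 mM HCl, absorbance at 595 nm read relative to vehicle-treated cells.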
(In general: Tetrazolium assays rely on reduction of a dye to a coloured formazan, in cell work by metabolically active cells.)

The next series concerns the target T3, Prostaglandin E synthase (Homo sapiens, UniProt O14684).
T3 sequence (O14684 whole entry): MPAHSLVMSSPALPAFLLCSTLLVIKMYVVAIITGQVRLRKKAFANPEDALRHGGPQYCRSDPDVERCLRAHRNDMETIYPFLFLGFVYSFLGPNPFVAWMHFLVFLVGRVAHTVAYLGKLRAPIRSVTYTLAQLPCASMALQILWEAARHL
Briefly: Inhibition of mPGES-1 in human IL-1beta-stimulated A549 cell microsomes assessed as reduction of PGE2 formation from PGH2 after 15 mins. Also on record: species or system Microsome. The method in brief:
(§2)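 Microsomes from A549 cells stimulated 72 h with IL-1β (1 ng/ml), diluted to 50 µg/ml in 0.1 M potassium phosphate pH 7.4 with 2.5 mM glutathione. Preincubated with compound (1% DMSO final) 15 min at 4 °C. Reaction started with 20 µM PGH₂, run 1 min at 4 °C, stopped with FeCl₂/citric acid containing 11β-PGE₂; PGE₂ quantified. Mean of n = 3–5.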

The target of series [3] is T4, Prostaglandin E synthase (Homo sapiens) (UniProt O14684).
T4 sequence (whole entry): T3 sequence (O14684 whole entry)
The experiment in a line: Inhibition of mPGES-1 in human IL-1beta-stimulated A549 cell microsomes assessed as residual activity by measuring reduction of PGE2 formation from PGH2 at 10 uM after 15 mins. Particulars: Microsome. In short, it runs like this:
as §2

In series [4] the target is T1, Polyunsaturated fatty acid 5-lipoxygenase. Briefly: Inhibition of 5-lipoxygenase in A23187-stimulated human PMNL assessed as enzyme product formation preincubated 15 mins by RP-HPLC analysis in presence of exogenous arachidonic acid. The method in brief:
(§3)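 Freshly isolated human PMNL (5 × 10⁶/ml PGC buffer: PBS pH 7.4, 1 mg/ml glucose, 1 mM CaCl₂) preincubated with compound 15 min at 37 °C. Stimulated with 2.5 µM A23187 plus exogenous AA for 10 min at 37 °C. Stopped with methanol, PGB₁ added as internal standard, lipoxygenase products analysed by HPLC. Mean of n = 3–5.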

In series [5] the target is T2, Polyunsaturated fatty acid 5-lipoxygenase (Homo sapiens). Briefly: Inhibition of 5-lipoxygenase in A23187-stimulated human PMNL assessed as residual activity by measuring enzyme product formation at 10 uM preincubated 15 mins by RP-HPLC analysis in presence of exogenous arachidonic acid. The method in brief:
as §3

Broadly, the IC50 is the concentration at which inhibition is half-maximal. As for `CCCCC(Sc1ccc(OCCCOc2cccc(OC)c2)cc1)C(=O)O` (stereo not drawn), the IC50 in series [1] is greater than 10 µM; on Prostaglandin E synthase it was greater than 10 µM; in series [4], 4.8 µM. For the same molecule, the Activity in series [2] was 67.7%; in the series on A549 it was “Non-toxic”; in series [3] it was 59.1%.

On to `CCCCC(Sc1ccc(OCCCOc2ccc3ncccc3c2)cc1)C(=O)O` (stereo not drawn), for which the Activity was 92.2% in series [5], 59% in series [2] and “Non-toxic” in the series on A549. The IC50 (in series [1]; on Prostaglandin E synthase; in series [4]) was greater than 10 µM each time. The inhibition entry in series [3] is “inactive”.

As to `CCCCC(Sc1ccc(OCCCOc2ccc(Cl)cc2OC)cc1)C(=O)O` (stereo not drawn), the figures for the Activity (in series [5]; in series [2]; with A549) were 79.3%, 59.2% and “Non-toxic”, respectively. Moreover, the results for the IC50 (in series [1]; on Prostaglandin E synthase; in series [4]) were greater than 10 µM, 9.4 µM and greater than 10 µM, respectively.

As to `Cc1cccc(OCCCOc2ccc(SCC(=O)O)cc2)c1C`, the Activity in series [5] is 69.6%; in series [2], 72.4%; in the series with A549 it was “Non-toxic”; in series [3], 75.4%. The IC50 (in series [1]; on Prostaglandin E synthase; in series [4]) was greater than 10 µM throughout.

Consider `CCCCC(Sc1ccc(OCCCOc2cccc3c2CCCC3)cc1)C(=O)OCC` (stereo not drawn), for which the Activity in series [5] was 87.4%; in series [2] it was 79.4%; in the series with A549, “Non-toxic”. Further, the IC50 in series [1] and in series [4] was greater than 10 µM throughout.

For the molecule `CCCCC(Sc1ccc(OCCCOc2ccc(-c3ccccc3)cc2)cc1)C(=O)OCC` (stereo not drawn), the Activity in series [5] is 91.5%; in series [2], 83%; with A549, “Non-toxic”. The IC50 in series [1] and in series [4] was greater than 10 µM each time.

As for `CCCCC(Sc1ccc(OCCCOc2ccccc2C)cc1)C(=O)O` (stereo not drawn), the results for the IC50 (in series [1]; at Prostaglandin E synthase; in series [4]) were greater than 10 µM, 8.8 µM and 4.8 µM, respectively. The values for the Activity (in series [2]; in the series with A549) were 58.3% and “Non-toxic”, respectively.

Take `CCCCC(Sc1ccc(OCCCOc2cccc(C(C)C)c2)cc1)C(=O)O` (stereo not drawn): the IC50 in series [1] was determined as 6 µM; on Prostaglandin E synthase, 2.7 µM; in series [4], 1.4 µM. For the same molecule, the Activity result in the series with A549 is reported as “Non-toxic”.

`CCCCC(Sc1ccc(OCCCOc2ccccc2C(C)C)cc1)C(=O)O` (stereo not drawn): the values for the IC50 (in series [1]; at Prostaglandin E synthase; in series [4]) were 7.8 µM, 4.1 µM and 1.6 µM, respectively. For the same molecule, in the series with A549, the Activity entry was “Non-toxic”.

With `CCCCC(Sc1ccc(OCCCOc2cccc(C)c2C)cc1)C(=O)O` (stereo not drawn), the IC50 in series [1] came to 8.8 µM; at Prostaglandin E synthase it was 2.9 µM; in series [4], 3 µM. The Activity entry with A549 was “Non-toxic”.

Take `CCCC[C@H](Sc1ccc(OCCCOc2cccc(C)c2C)cc1)C(=O)O`: the IC50 in series [1] is 8.2 µM; at Prostaglandin E synthase, 4.6 µM; in series [4], 2 µM. Further, in the series with A549, the Activity entry is on record as “Non-toxic”.

As for `CCCCC(Sc1ccc(OCCCOc2cccc(C)c2)cc1)C(=O)O` (stereo not drawn), the IC50 in series [1] was greater than 10 µM; at Prostaglandin E synthase, greater than 10 µM; in series [4] it was 4.8 µM. For the same molecule, the Activity in series [2] was 79.3%; in the series with A549, “Non-toxic”; in series [3], 58%.

For the molecule `CCCCC(Cc1ccc(OCCCOc2cccc(C)c2C)cc1)C(=O)O` (stereo not drawn), the IC50 is greater than 10 µM in series [1], 7.1 µM at Prostaglandin E synthase and 2 µM in series [4]. Besides, the Activity was 70.8% in series [2] and “Non-toxic” in the series with A549.

Regarding `Cc1cccc(OCCCOc2ccc(CCC(=O)O)cc2)c1C`, the Activity in series [5] was 80%; in series [2], 81.8%; with A549 it was “Non-toxic”; in series [3] it was 83.9%. Further, the IC50 (in series [1]; at Prostaglandin E synthase; in series [4]) was greater than 10 µM in each case.

On to `CCCCC(Sc1ccc(OCCCOc2ccccc2OC)cc1)C(=O)O` (stereo not drawn), for which the Activity in series [5] was 57.4%; in series [2] it was 79.4%; in the series on A549, “Non-toxic”; in series [3], 88.3%. The IC50 (in series [1]; on Prostaglandin E synthase; in series [4]) was greater than 10 µM throughout.

Take `CCCCC(Sc1ccc(OCCCOc2ccccc2)cc1)C(=O)O` (stereo not drawn): the values for the IC50 (in series [1]; on Prostaglandin E synthase; in series [4]) were greater than 10 µM, greater than 10 µM and 9.5 µM, respectively. Further, the results for the Activity (in series [2]; in the series with A549; in series [3]) were 69.4%, “Non-toxic” and 81.9%, respectively.

On to `CCCCC(Sc1ccc(OCCCOc2ccc3ncccc3c2)cc1)C(=O)OCC` (stereo not drawn), for which the figures for the IC50 (in series [1]; at Prostaglandin E synthase; in series [4]) were greater than 10 µM, greater than 10 µM and 0.8 µM, respectively. The results for the Activity (in series [2]; in the series on A549; in series [3]) were 68.3%, “Non-toxic” and 83.9%, respectively.

With `CCCCC(Sc1ccc(OCCCOc2ccc(C)cc2)cc1)C(=O)O` (stereo not drawn), the IC50 was greater than 10 µM in series [1], 9.3 µM at Prostaglandin E synthase and 5.2 µM in series [4]. Further, the Activity in series [2] was 67.6%; in the series on A549, “Non-toxic”.

Regarding `CCCC[C@@H](Sc1ccc(OCCCOc2cccc(C)c2C)cc1)C(=O)O`, the IC50 in series [1] was found to be 10 µM; on Prostaglandin E synthase, 4.2 µM; in series [4], 1.1 µM. Moreover, the Activity result with A549 is “Non-toxic”.

Consider `CCCCC(Sc1ccc(OCCCOc2cccc(C(F)(F)F)c2)cc1)C(=O)O` (stereo not drawn), for which the IC50 in series [1] worked out at 9.8 µM; on Prostaglandin E synthase, 2 µM; in series [4], 1.6 µM. The Activity entry in the series with A549 is given as “Non-toxic”.

As for `CCCC/C(=C\c1ccc(OCCCOc2cccc(C)c2C)cc1)C(=O)O`, the IC50 in series [1] is greater than 10 µM; at Prostaglandin E synthase, greater than 10 µM; in series [4], 1.6 µM. Further, the figures for the Activity (in series [2]; in the series on A549; in series [3]) were 88.9%, “Non-toxic” and 28.3%, respectively.
